Holding throughout (assay type): functional
The subject of test [1] is Culex pipiens pallens. As to the kind of experiment: Larvicidal activity against fourth-instar larval stage of Culex pipiens pallens (mosquito) assessed as mortality at 2 mg/l at 25 +/-1 degC measured after 8 days. As to conditions: 192 h. An outline of the steps:
(§1)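 Insects were laboratory-reared and the bioassay was repeated at 25 ± 1 °C as statistics required. Larvae were scored dead or alive, and mortality was corrected with Abbott's formula. Results are given as percentage mortality on a 0–100 scale, where 0 is no activity and 100 is total kill. Hexaflumuron was run under the same conditions as the reference.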

Test [2] concerns Mythimna separata. As to the kind of experiment: Larvicidal activity against fourth-instar larval stage of Mythimna separata (Oriental armyworm) in compound pretreated corn leaves assessed as mortality at 200 mg/l at 25 +/-1 degC measured after 4 days. Summed up: as §1
For test [3], the system named is Mythimna separata. As to the kind of experiment: Larvicidal activity against fourth-instar larval stage of Mythimna separata (Oriental armyworm) in compound pretreated corn leaves assessed as mortality at 25 mg/l at 25 +/-1 degC measured after 4 days. Summed up:
as §1

The test system of test [4] is Mythimna separata. As to the kind of experiment: Larvicidal activity against fourth-instar larval stage of Mythimna separata (Oriental armyworm) in compound pretreated corn leaves assessed as mortality at 10 mg/l at 25 +/-1 degC measured after 4 days. Summed up: as §1
In test [5] the test system is Culex pipiens pallens. As to the kind of experiment: Larvicidal activity against fourth-instar larval stage of Culex pipiens pallens (mosquito) assessed as mortality at 1 mg/l at 25 +/-1 degC measured after 8 days. To be noted: 192 h. An outline of the steps: as §1
The test system of test [6] is Mythimna separata. As to the kind of experiment: Larvicidal activity against fourth-instar larval stage of Mythimna separata (Oriental armyworm) in compound pretreated corn leaves assessed as mortality at 100 mg/l at 25 +/-1 degC measured after 4 days. Summed up:
as §1

For test [7], the system named is Mythimna separata. As to the kind of experiment: Larvicidal activity against fourth-instar larval stage of Mythimna separata (Oriental armyworm) in compound pretreated corn leaves assessed as mortality at 50 mg/l at 25 +/-1 degC measured after 4 days. Summed up:
as §1

Test [8] deals with Culex pipiens pallens. As to the kind of experiment: Larvicidal activity against fourth-instar larval stage of Culex pipiens pallens (mosquito) assessed as mortality at 0.25 mg/l at 25 +/-1 degC measured after 8 days. As to conditions: 192 h. An outline of the steps: as §1

For the molecule `Cc1ccc(NC(=O)NC(=O)c2c(F)cccc2F)nn1`, the mortality at 2 µg/mL in the test on Culex pipiens pallens [1] came out at 20%. The mortality at 200 µg/mL in the test on Mythimna separata [2] was determined as 10%.

For the molecule `O=C(NC(=O)c1c(F)cccc1F)Nc1ccc(Sc2ccccc2)nn1`, the mortality at 200 µg/mL with Mythimna separata [2] stood at 20%.

Turning to `O=C(NC(=O)c1c(F)cccc1F)Nc1ccc(OCC(F)(F)F)nn1`, the mortality at 25 µg/mL with Mythimna separata [3] was found to be 100%. Also, the mortality at 10 µg/mL with Mythimna separata [4] was determined as 80%. In the test on Culex pipiens pallens [5], the mortality at 1 µg/mL amounted to 30%.

For the molecule `CCCCSc1ccc(NC(=O)NC(=O)c2c(F)cccc2F)nn1`, in the test with Mythimna separata [6], the mortality at 100 µg/mL stood at 100%. Besides, the mortality at 50 µg/mL in the test on Mythimna separata [7] was 90%. For the same molecule, in the test on Mythimna separata [2], the mortality at 200 µg/mL was 100%.

As for `CC(C)Oc1ccc(NC(=O)NC(=O)c2c(F)cccc2F)nn1`, in the test on Culex pipiens pallens [1], the mortality at 2 µg/mL came to 10%. Besides, the mortality at 100 µg/mL in the test on Mythimna separata [6] is 100%. In addition, in the test on Mythimna separata [7], the mortality at 50 µg/mL came out at 70%. The mortality at 200 µg/mL in the test with Mythimna separata [2] was determined as 100%.

For the molecule `CCOc1ccc(NC(=O)NC(=O)c2c(F)cccc2F)nn1`, the mortality at 2 µg/mL in the test with Culex pipiens pallens [1] is 20%. Also, the mortality at 100 µg/mL in the test on Mythimna separata [6] was 100%. In addition, the mortality at 50 µg/mL with Mythimna separata [7] amounted to 80%. Moreover, in the test on Mythimna separata [2], the mortality at 200 µg/mL worked out at 100%.

`O=C(NC(=O)c1c(F)cccc1F)Nc1ccc(Oc2ccccc2Cl)nn1`: the mortality at 2 µg/mL with Culex pipiens pallens [1] turned out to be 40%. The mortality at 200 µg/mL in the test on Mythimna separata [2] is 20%.

As to `O=C(NC(=O)c1c(F)cccc1F)Nc1ccc(OCc2ccc(Cl)cc2)nn1`, the mortality at 2 µg/mL with Culex pipiens pallens [1] was 10%. Further, in the test with Mythimna separata [2], the mortality at 200 µg/mL is 10%.

For the molecule `O=C(NC(=O)c1c(F)cccc1F)Nc1ccc(Oc2ccc(Cl)cc2Cl)nn1`, the mortality at 2 µg/mL in the test with Culex pipiens pallens [1] amounted to 60%. Moreover, the mortality at 200 µg/mL in the test with Mythimna separata [2] was 20%.

As for `O=C(NC(=O)c1c(F)cccc1F)Nc1ccc(Oc2c(Cl)cc(Cl)cc2Cl)nn1`, the mortality at 2 µg/mL with Culex pipiens pallens [1] was determined as 20%. Besides, the mortality at 100 µg/mL in the test with Mythimna separata [6] amounted to 10%.

`O=C(NC(=O)c1c(F)cccc1F)Nc1ccc(Oc2ccc(Br)cc2)nn1`: the mortality at 2 µg/mL with Culex pipiens pallens [1] was 100%. Further, the mortality at 1 µg/mL in the test with Culex pipiens pallens [5] was found to be 90%. In addition, the mortality at 200 µg/mL in the test on Mythimna separata [2] came to 30%.

Take `COc1ccc(Oc2ccc(NC(=O)NC(=O)c3c(F)cccc3F)nn2)cc1`: in the test with Culex pipiens pallens [1], the mortality at 2 µg/mL came to 10%. In addition, the mortality at 200 µg/mL in the test with Mythimna separata [2] was determined as 10%.

Consider `Cc1ccc(Oc2ccc(NC(=O)NC(=O)c3c(F)cccc3F)nn2)cc1`, for which, in the test with Culex pipiens pallens [1], the mortality at 2 µg/mL is 0%. For the same molecule, the mortality at 200 µg/mL in the test on Mythimna separata [2] was 0%.

On to `O=C(NC(=O)c1c(F)cccc1F)Nc1ccc(Oc2ccc(Cl)cc2)nn1`, for which, in the test with Culex pipiens pallens [1], the mortality at 2 µg/mL was 20%. Also, the mortality at 200 µg/mL in the test with Mythimna separata [2] stood at 10%.

For `O=C(NC(=O)c1c(F)cccc1F)Nc1cc(Cl)c(OC(F)(F)C(F)F)c(Cl)c1` [HEXAFLUMURON], the mortality at 0.25 µg/mL with Culex pipiens pallens [8] worked out at 100%. Further, the mortality at 10 µg/mL in the test on Mythimna separata [4] is 80%.
